Compound activity as filed in PubChem BioAssay.
HSP90 refold inh = blocks HSP90-mediated luciferase refolding in reticulocyte lysate; Rabbit reticulocyte lysate, luciferase refolding luminescence, 3 h; inhibition, % at 5.6 µM; hit rate 0.91% among 290,000; AID 1789;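 active = inhibition above the screen-wide mean plus 3 SD, computed separately per campaign, cut at about 16% in these data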;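 note: 0% = DMSO wells and 100% = 60 µM geldanamycin wells; inhibitors lower the luminescence because luciferase stays unfolded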
FLuc act counter = affects firefly luciferase, flagging false hits in luciferase stimulation screens; P08659; ATPlite luciferase biochemical, luminescence, 10 min; 0 = ATP-free wells, 1 = DMSO control; activation factor at 10 µM; 200,000 tested, under 10 active;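 active = luciferase activation factor, scaled between plate controls, of at least 2 with compound at 10 µM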
Target sequence (P08659 whole entry, looked up): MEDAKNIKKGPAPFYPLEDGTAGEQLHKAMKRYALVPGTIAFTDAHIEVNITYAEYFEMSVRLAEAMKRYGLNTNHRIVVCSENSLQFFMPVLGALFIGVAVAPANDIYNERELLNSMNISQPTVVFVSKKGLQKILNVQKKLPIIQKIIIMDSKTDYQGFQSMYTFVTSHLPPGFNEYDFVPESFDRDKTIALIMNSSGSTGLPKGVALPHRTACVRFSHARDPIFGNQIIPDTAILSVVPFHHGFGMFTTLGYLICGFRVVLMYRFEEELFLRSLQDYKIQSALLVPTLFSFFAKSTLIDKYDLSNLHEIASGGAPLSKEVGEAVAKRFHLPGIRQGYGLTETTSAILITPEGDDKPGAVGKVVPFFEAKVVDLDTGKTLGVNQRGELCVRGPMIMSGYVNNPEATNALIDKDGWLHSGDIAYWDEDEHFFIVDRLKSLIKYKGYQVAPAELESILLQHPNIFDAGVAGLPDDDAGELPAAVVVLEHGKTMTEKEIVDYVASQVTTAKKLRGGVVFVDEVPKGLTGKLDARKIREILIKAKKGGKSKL
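System: cell-free luciferase reagent; medium: PBS as buffer for the ATP substrate; doses: test compounds dosed from 2 mM stocks in 100% DMSO; incubation: 10 min, room temperature; measured by: luminescence from luciferase reaction; read-out: luciferase activation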
TRAIL sens C8 = caspase-8 TRAIL sensitization. NB7+C8 cells + TRAIL, ATPlite viability luminescence. inhibition (viability loss, TRAIL sensitization), % at 10 µM. hit rate 1% among 360,000. AID 624354;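 active = compounds causing at least 50% loss of cell viability in the single-dose screen, relative to plate controls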
FLuc inhib CS = inhibits firefly luciferase, flagging false hits in luciferase inhibition screens | AID 1006 | ATPLite firefly luciferase biochemical luminescence, 10 min | hit rate 1.5% among 200,000 | inhibition, % at 10 µM;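 active = inhibition above about 50% when tested at 10 µM, limit read from the data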
PPC-1+TRAIL kill = kills PPC-1 cancer cells in the presence of TRAIL; PPC-1 cells + TRAIL, ATPLite viability luminescence; cell killing (% activity), % at 4 µM or 5 µM; hit rate 0.41% among 220,000;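 active = cell killing above 50% in the first pass at 4 µM, then a duplicate retest at 5 µM averaging 50% or more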;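 note: plate controls were cells with TRAIL plus DMSO for no effect and medium-only wells lacking cells for full effect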
Active calls of the source: *; . = no result shown. Rows were chosen to be rich in hits. Some 2% of all compounds tested hit in one or more screens of this group.

SMILES	HSP90 refold inh	FLuc act counter	TRAIL sens C8	FLuc inhib CS	PPC-1+TRAIL kill
NNc1nc(-c2ccccc2Cl)nc2sc3c(c12)CCCC3	2.6	0.2	49.1	81.9*	11.2
CCCCN(C)C(=O)c1ccc(Nc2nc(C(N)Cc3ccc(C(F)(F)F)cc3)cs2)nc1 (stereo not drawn)	.	.	76.9*	.	.
Cc1cc(C(=O)CN2C(=O)c3ccccc3S2(=O)=O)c(C)n1C(C)C	.	.	27.1	.	.
CCn1nc(C(=O)OCC(=O)c2cc(C)n(Cc3cccs3)c2C)c2ccccc2c1=O	33.2*	0.4	21.1	57.5*	-2.0
O=C(CCN1C(=O)c2ccccc2C1=O)Nc1ccc(-c2nc3ccccc3s2)cc1	6.8	0.9	68.7*	11.0	1.2
O=C(NCc1cc(C(F)(F)F)ccc1Cl)c1cccc2c1C(=O)c1ccc(N3CCC(N4CCCCC4)CC3)cc1S2(=O)=O	.	.	95.5*	.	.
CCN1CCN(C(=O)CN(c2cc(OC)ccc2OC)S(C)(=O)=O)CC1	0.2	1	-10.9	-1.3	8.6
Cc1cc(NC(=O)c2ccccc2)sc1C	10.1	0.4	30.2	63.5*	27.9
CC(C)CCn1cnc2c([nH]c3cccc(Cl)c32)c1=O	2.3	1	51.8*	-3.3	11.8
CCCc1cc(=O)[nH]c(SCC(=O)Nc2cc(S(=O)(=O)N3CCCCC3)ccc2C)n1	.	.	50.0*	.	.
C(=N\Nc1nn2cnnc2c2ccccc12)/c1ccco1	-0.7	0.9	-0.6	11.9	35.2
OCC1CCCN(C(=S)Nc2ccc(Oc3ccccc3)cc2)C1 (stereo not drawn)	-0.6	0.9	5.8	5.8	15.8
O=C(NCCN1CCCCC1)Nc1cccc(F)c1	16.1*	.	-10.9	.	.
COC(=O)C[C@@H]1C=C[C@@H](NC(=O)NC2CCCC2)[C@@H](CO)O1	.	.	0.0	.	.
Cc1ccc(SCC(=O)NCCN2C(=O)CSC2=O)cc1C	3.5	1	-1.8	0.2	17.9
COc1cc(NC(=O)c2ccccc2)cc(OC)c1	-3.8	0.7	21.3	25.3	14.8
CCN(CC)c1nc(Oc2ccc(C(=O)OC)cc2)nc(N2CCOCC2)n1	-1.8	1	8.5	-4.8	19.8
O=c1c2ccccc2nc(N/N=C/c2c(O)ccc3ccccc23)n1O	1.5	0.1	70.7*	87.9*	20.7
CC(=O)N1CCN(c2ccc(NC(=O)c3ccc([N+](=O)[O-])o3)cc2Cl)CC1	-2.8	.	30.0	.	.
Nc1c2ccccc2nc2ccccc12	-5.5	.	63.9*	.	28.6
CN(C)CCNc1c2c(nc3nnnn13)CCCC2	0.7	1	-3.2	0.3	6.1
O=C(Oc1c(CN2CCOCC2)cc(Cl)c2cccnc12)c1ccccc1Br	5.6	.	55.1*	.	-0.3
NS(=O)(=O)c1cccc(NC(=O)CSc2n[nH]c(-c3cccs3)n2)c1	.	.	4.0	.	.
CN1CCN(Cc2nc3ccccc3c(=O)n2Cc2nc(-c3cccc([N+](=O)[O-])c3)cs2)CC1	-2.9	1	20.5	-1.4	14.0
Cc1ccn2c(C(=O)c3ccc(Cl)cc3)cnc2c1	22.2*	0.5	31.1	52.1*	5.4
SMILES	HSP90 refold inh	FLuc act counter	TRAIL sens C8	FLuc inhib CS	PPC-1+TRAIL kill
O=C(NC1=NCCS1)c1ccc(-c2ccc(Cl)cc2)o1	0.7	0.3	43.0	65.9*	28.7
Cn1c(/C=N/c2nc3ccccc3[nH]2)nc2ccccc21	1.9	1	12.0	-2.3	19.4
O=C(Nc1ccc(NC(=O)c2ccco2)nc1)c1ccccn1	10.6	0.4	41.6	60.9*	28.8
Cc1ccc(NC(=O)CNC(=O)Cn2cnc3sc(C)c(C)c3c2=O)cc1F	4.0	.	13.3	.	.
O=C(Nc1ccc(OC(=O)c2ccco2)cc1)c1ccco1	0.1	0.3	10.4	66.3*	33.9
CCc1ccc2oc(-c3cc(N=Cc4cccc(OC)c4O)ccc3O)nc2c1	5.6	0.2	.	84.1*	37.3
Cc1ccc(NC(=O)c2nc(S(=O)(=O)Cc3ccccc3)ncc2Cl)cc1	-0.6	.	65.0*	.	.
C=CCn1c(=NC(=O)c2ccc(S(=O)(=O)N3CCc4ccccc4C3)cc2)sc2cc(S(N)(=O)=O)ccc21	1.0	1.1	8.3	-9.4	9.0
COCCNc1c(-c2ccc(O)cc2)nc2ccc(Cl)cn12	-1.2	0.9	4.7	6.2	15.7
Cc1[nH]n(-c2ccccc2)c(=O)c1N=Nc1c(O)cc(S(=O)(=O)N(C)C)c2ccccc12	.	.	57.8*	.	.
COc1ccccc1N(CC(=O)N/N=C/c1c(O)ccc2ccccc12)S(C)(=O)=O	-8.6	1	52.0*	-3.1	35.9
O=C(N/N=C/C1CCCCC1)c1cc(Cl)ccc1O	-0.8	0.5	-16.8	50.3*	10.6
CCC(=O)Nc1cccc(-c2nc3ccccc3o2)c1	8.0	1	21.3	0.0	-1.9
Cc1ccc(OCC(O)CNC2CCCC2)c(C)c1 (stereo not drawn)	-1.7	.	7.5	.	.
N/C(=N\OC(=O)c1ccccc1)c1cccnc1	2.9	0.1	2.3	91.5*	5.1
Cc1ccc(S(=O)(=O)NC(=O)C2(C)CCN2C(=O)c2ccc(C(F)(F)F)nc2C)cc1 (stereo not drawn)	.	.	-20.7	.	.
Cc1ccc(S(=O)(=O)c2ccc([N+](=O)[O-])o2)cc1	.	.	92.4*	.	.
COc1cccc(C(=O)O/N=C2\CCS(=O)(=O)c3sccc32)c1	-4.2	0.4	5.3	59.5*	0.7
COc1ccccc1NC(=O)Cn1nnc(C(=O)NCCc2ccccc2)c1N	-0.5	1	0.1	1.6	-1.0
CC1=C(C(=O)N(C)C)CC(CC(=O)NCCN2CCOCC2)C(=O)N1CCCN1CCCC1=O (stereo not drawn)	.	.	54.8*	.	.
O=C(N/N=C1\C/C(=N\NC(=O)c2ccncc2)c2ccccc21)c1ccncc1	-1.9	0.3	48.4	69.1*	-11.8
COc1ccc(N2Cc3ccc(OC)c(OC)c3C2=O)cc1	0.2	.	50.9*	.	.
COc1ccc(-c2nc3ccccn3c2NCc2ccc3c(c2)OCO3)cc1	-7.6	0.6	21.2	42.6	22.5
COc1ccc(C(=O)Nc2cc(C)c(NC(=O)c3ccccn3)cn2)cc1	1.4	.	68.8*	.	.
CN(CC(=O)Nc1ccc(C#N)cc1)Cc1ccc(Cl)cc1	2.9	1.1	-3.3	-6.4	-5.1
SMILES	HSP90 refold inh	FLuc act counter	TRAIL sens C8	FLuc inhib CS	PPC-1+TRAIL kill
NS(=O)(=O)c1ccc(CCNC(=O)CNS(=O)(=O)c2cccc(Br)c2)cc1	-4.8	1	14.1	2.9	16.9
O=C(O)c1cc(-c2ccccc2)nc2ccccc12	5.1	0.8	1.1	20.3	28.2
Nc1c(-c2cccc(Cl)c2)cnn1-c1ccccc1	6.4	.	9.7	.	.
CN1CCN(C(=O)C2=NOC3(C2)C(=O)Nc2ccccc23)CC1 (stereo not drawn)	.	.	52.1*	.	.
CCN(CC(=O)Nc1ccc2c(c1)OCCO2)C(=O)/C=C/c1ccccc1	-4.3	1	1.1	0.3	21.6
Cc1ccc(Cn2cc(CN3CC(N(C)C)CS3(=O)=O)nn2)cc1 (stereo not drawn)	.	.	-3.6	.	.
COc1ccc(N=Nc2ccc(N)nc2N)cc1	3.5	.	-0.2	.	14.2
CCCCOCCCNC(=O)C[C@@H]1C[C@@]2(C(=O)OC)CC(C)(C)CC=C2N(CCc2ccc(OC)c(OC)c2)C1=O	.	.	1.6	.	.
